Source: ChEMBL document CHEMBL1125678, “Quinazolineacetic acids and related analogues as aldose reductase inhibitors” (J Med Chem, 1991)
Blank lines part the entries; values can stand above or below the molecule they belong to.

Columns and labels:
Rattus norvegicus [1] = test: In vivo inhibition of galactitol accumulation in the sciatic nerve of rats fed 20% galactose for 4 day at 70 mg/kg/day dose; format: functional
How it was run: (§1)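 Male Sprague-Dawley rats (50–70 g) in groups of six were fed chow with 20% (w/w) galactose. Controls received 20% glucose instead. Test compound was mixed into the diet, and dose was calculated from actual food intake. Rats were killed by decapitation after 4 days. Result is % lowering of tissue galactitol versus galactose-fed controls, as the mean of six animals, compared by Dunnett's multiple comparison.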

[2] = biological target: Aldo-keto reductase family 1 member B1 (Bos taurus) (UniProt P16116); test: In vitro inhibition of aldose reductase in partially purified bovine lens preparation at a concentration of 10e -7M.
How it was run: (§2)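 Enzyme from bovine lens, partially purified by the cited method with the final chromatographic step omitted. DL-Glyceraldehyde was the substrate. Test compounds were run in duplicate at 1×10⁻⁵, 1×10⁻⁶, 1×10⁻⁷ or 4×10⁻⁸ M. Values are % inhibition of enzymatic activity.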

[3] = biological target: Aldo-keto reductase family 1 member B1 (Bos taurus) (UniProt P16116); test: In vitro inhibition of aldose reductase in partially purified bovine lens preparation at a concentration of 4*10e -8M.; how it was run: as §2
Rattus norvegicus [4] = test: In vivo inhibition of galactitol accumulation in the diaphragm of rats fed 20% galactose for 4 day at 70 mg/kg/day dose; format: functional; how it was run: as §1
Rattus norvegicus [5] = test: In vivo inhibition of galactitol accumulation in the diaphragm of rats fed 20% galactose for 4 day at 91 mg/kg/day dose; NS = No Significant inhibition of polyol accumulation; format: functional, organism-based; how it was run: as §1
[6] = biological target: Aldo-keto reductase family 1 member B1 (Bos taurus) (UniProt P16116); test: In vitro inhibition of aldose reductase in partially purified bovine lens preparation at a concentration of 10e-6 M.; how it was run: as §2
Rattus norvegicus [7] = test: In vivo inhibition of galactitol accumulation in the sciatic nerve of rats fed 20% galactose for 4 day at 91 mg/kg/day dose; NS = No Significant inhibition of polyol accumulation; format: functional, organism-based; how it was run: as §1
Rattus norvegicus [8] = test: (§3) In vivo inhibition of galactitol accumulation in the sciatic nerve of rats fed 20% galactose for 4 day at 95 mg/kg/day dose; NS= No Significant inhibition of polyol accumulation; format: functional, organism-based
Rattus norvegicus [9] = test: as §3; format: functional, organism-based; remark: listed apart in the source
Rattus norvegicus [10] = test: In vivo inhibition of galactitol accumulation in the diaphragm of rats fed 20% galactose for 4 day at 102 mg/kg/day dose; format: functional; how it was run: as §1
Rattus norvegicus [11] = test: In vivo inhibition of galactitol accumulation in the sciatic nerve of rats fed 20% galactose for 4 day at 96 mg/kg/day dose; format: functional
[12] = biological target: Aldo-keto reductase family 1 member B1 (Bos taurus) (UniProt P16116); test: In vitro inhibition of Aldose reductase in partially purified bovine lens preparation at a concentration of 4*10e -8M.; how it was run: as §2
[13] = biological target: Aldo-keto reductase family 1 member B1 (Bos taurus) (UniProt P16116); test: In vitro inhibition of Aldose reductase in partially purified bovine lens preparation at a concentration of 10e -7M.; how it was run: as §2
Rattus norvegicus [14] = test: In vivo inhibition of galactitol accumulation in the diaphragm of rats fed 20% galactose for 4 day at 96 mg/kg/day dose; format: functional; how it was run: as §1
Rattus norvegicus [15] = test: In vivo inhibition of galactitol accumulation in the sciatic nerve of rats fed 20% galactose for 4 day at 95 mg/kg/day dose; format: functional
Rattus norvegicus [16] = test: In vivo inhibition of galactitol accumulation in the diaphragm of rats fed 20% galactose for 4 day at 95 mg/kg/day dose; format: functional; how it was run: as §1
Rattus norvegicus [17] = test: In vivo inhibition of galactitol accumulation in the sciatic nerve of rats fed 20% galactose for 4 day at 101 mg/kg/day dose; NS = No Significant inhibition of polyol accumulation; format: functional, organism-based; how it was run: as §1
Rattus norvegicus [18] = test: In vivo inhibition of galactitol accumulation in the diaphragm of rats fed 20% galactose for 4 day at 101 mg/kg/day dose; format: functional; how it was run: as §1
Rattus norvegicus [19] = test: In vivo inhibition of galactitol accumulation in the sciatic nerve of rats fed 20% galactose for 4 day at 77 mg/kg/day dose; NS = No Significant inhibition of polyol accumulation; format: functional, organism-based; how it was run: as §1
[20] = biological target: Aldo-keto reductase family 1 member B1 (Bos taurus) (UniProt P16116); test: in vitro inhibition of Aldose reductase in partially purified bovine lens preparation at a concentration of 10e-6 M.
Rattus norvegicus [21] = test: In vivo inhibition of galactitol accumulation in the diaphragm of rats fed 20% galactose for 4 day at 77 mg/kg/day dose; NS = No Significant inhibition of polyol accumulation; format: functional, organism-based; how it was run: as §1
[22] = biological target: Aldo-keto reductase family 1 member B1 (Bos taurus) (UniProt P16116); test: In vitro inhibition of aldose reductase in partially purified bovine lens preparation at a concentration of 10e -5M.; conditions: in the assay text read “10e -6M” for “10e -5M”; how it was run: as §2
Rattus norvegicus [23] = test: In vivo inhibition of galactitol accumulation in the sciatic nerve of rats fed 20% galactose for 4 day at 100 mg/kg/day dose; format: functional; how it was run: as §1
Rattus norvegicus [24] = test: In vivo inhibition of galactitol accumulation in the diaphragm of rats fed 20% galactose for 4 day at 100 mg/kg/day dose; format: functional; how it was run: as §1
[25] = biological target: Aldo-keto reductase family 1 member B1 (Bos taurus) (UniProt P16116); test: In vitro inhibition of aldose reductase in partially purified bovine lens preparation at a concentration of 10e -6M.; how it was run: as §2

SMILES: O=C(O)Cn1c(C(F)(F)F)nc2ccc(Br)cc2c1=O
inhibition [2]: 23%
Lowering (Rattus norvegicus [5]): Not significant
inhibition [6]: 45%
Lowering (Rattus norvegicus [7]): Not significant

SMILES: O=C(O)CN1C(=O)c2cc(Cl)ccc2N(Cc2ccc(Br)cc2F)[S+]1[O-] (configuration not stated)
Lowering (Rattus norvegicus [8]): Not significant
inhibition [2]: 21%
Lowering (Rattus norvegicus [9]): Not significant
inhibition [3]: 8%

SMILES: COc1ccc(Cn2c(=O)n(CC(=O)O)c(=O)c3cc(Br)ccc32)cc1Br
Lowering (Rattus norvegicus [8]): Not significant
Lowering (Rattus norvegicus [10]): 24%
inhibition [3]: 32%

SMILES: O=C(O)Cn1c(=O)c2cc(Br)ccc2n(Cc2ccc(Br)cc2F)c1=O
Lowering (Rattus norvegicus [11]): 60%
inhibition [12]: 71%
inhibition [13]: 83%
Lowering (Rattus norvegicus [14]): 76%

SMILES: O=C(O)Cn1c(=O)c2cc(Br)ccc2n(Cc2ccc(F)c(F)c2)c1=O
Lowering (Rattus norvegicus [8]): Not significant
inhibition [2]: 30%
Lowering (Rattus norvegicus [10]): 40%
inhibition [3]: 20%

SMILES: O=C(O)Cn1c2ccc([N+](=O)[O-])cc2c(=O)n1Cc1ccc(Br)cc1F
inhibition [12]: 36%
Lowering (Rattus norvegicus [17]): Not significant
inhibition [13]: 60%
Lowering (Rattus norvegicus [18]): 22%

SMILES: O=C(O)Cn1c(=O)c2ccc(Cl)cc2n(Cc2ccc(Br)cc2F)c1=O
Lowering (Rattus norvegicus [15]): 42%
inhibition [2]: 76%
Lowering (Rattus norvegicus [16]): 74%
inhibition [3]: 55%

SMILES: O=C(O)Cn1cnc2ccc(Br)cc2c1=O
Lowering (Rattus norvegicus [19]): Not significant
inhibition [20]: 32%
Lowering (Rattus norvegicus [21]): Not significant

SMILES: O=C(O)Cn1c(=O)c2c(Cl)cccc2n(Cc2ccc(Br)cc2F)c1=O
Lowering (Rattus norvegicus [8]): Not significant
inhibition [2]: 70%
Lowering (Rattus norvegicus [16]): 46%
inhibition [3]: 33%

SMILES: O=C(O)Cn1c(=O)c2ccccc2n(-c2ccccc2)c1=O
inhibition [22]: 45%

SMILES: O=C(O)Cn1c(=O)c2cc([N+](=O)[O-])ccc2n(Cc2ccc(Br)cc2F)c1=O
Lowering (Rattus norvegicus [8]): Not significant
inhibition [2]: 71%
Lowering (Rattus norvegicus [9]): Not significant
inhibition [3]: 38%

SMILES: O=C(O)Cn1c(=O)n(Cc2ccc(Cl)c(Cl)c2)c(=S)c2cc(Cl)ccc21
Lowering (Rattus norvegicus [1]): 28%
inhibition [2]: 89%
inhibition [3]: 54%
Lowering (Rattus norvegicus [4]): 50%

Further lines, with some results ahead:

inhibition [2]: 70%
inhibition [3]: 24%
SMILES: O=C(O)Cn1c(=O)c2cc(Cl)ccc2n(Cc2ccc(Br)cc2F)c1=S
Lowering (Rattus norvegicus [1]): 39%
Lowering (Rattus norvegicus [4]): 60%

inhibition [2]: 71%
inhibition [3]: 29%
SMILES: O=C(O)Cn1c(=O)c2cc(Cl)ccc2n(Cc2ccc(Cl)c(Cl)c2)c1=O
Lowering (Rattus norvegicus [15]): 72%
Lowering (Rattus norvegicus [16]): 83%

inhibition [12]: 28%
inhibition [13]: 42%
SMILES: O=C(O)Cn1c2ccccc2c(=O)n1Cc1ccc(Br)cc1F
Lowering (Rattus norvegicus [11]): 25%
Lowering (Rattus norvegicus [14]): 51%

inhibition [2]: 85%
inhibition [3]: 49%
SMILES: COc1ccc2c(c1)c(=O)n(CC(=O)O)c(=O)n2Cc1ccc(Cl)c(Cl)c1
Lowering (Rattus norvegicus [23]): 63%
Lowering (Rattus norvegicus [24]): 70%

inhibition [25]: 34%
SMILES: CC(c1ccccc1)n1c(=O)n(CC(=O)O)c(=O)c2cc(Br)ccc21 (configuration not stated)
Lowering (Rattus norvegicus [8]): Not significant

inhibition [22]: 60%
SMILES: Cn1c(=O)n(CC(=O)O)c(=O)c2cc(Cl)ccc21
